According to ChEMBL document CHEMBL2375276, “Antibacterial oxazolidinone analogues having a N-hydroxyacetyl-substituted seven-membered [1,2,5]triazepane or [1,2,5]oxadiazepane C-ring unit” (Eur J Med Chem, 2013):
In brackets after ≈: the same amount, converted by molar mass.

Tests used:
Format in all cases: functional
Haemophilus influenzae [1] = assay: Antibacterial activity against Haemophilus influenzae SR27914 clinical isolate assessed as growth inhibition by CLSI broth microdilution method
Method in brief: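 MIC by CLSI broth microdilution using Haemophilus test medium.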

Streptococcus pneumoniae [2] = assay: Antibacterial activity against Streptococcus pneumoniae SR26207 clinical isolate assessed as growth inhibition by CLSI broth microdilution method
Method in brief: (§1)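 MIC by CLSI broth microdilution in cation-adjusted Mueller-Hinton broth; S. pneumoniae medium supplemented with 5% lysed horse blood.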

Moraxella catarrhalis [3] = assay: Antibacterial activity against Moraxella catarrhalis SR26840 clinical isolate assessed as growth inhibition by CLSI broth microdilution method; method in brief: as §1
Enterococcus faecium [4] = assay: Antibacterial activity against Enterococcus faecium SR7940 clinical isolate assessed as growth inhibition by CLSI broth microdilution method; method in brief: as §1
Enterococcus faecalis [5] = assay: Antibacterial activity against Enterococcus faecalis SR1004 clinical isolate assessed as growth inhibition by CLSI broth microdilution method; method in brief: as §1
Staphylococcus aureus [6] = assay: Antibacterial activity against linezolid-resistant Staphylococcus aureus NRS271 assessed as growth inhibition by CLSI broth microdilution method
Method in brief: (§2)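 MIC by CLSI broth microdilution in cation-adjusted Mueller-Hinton broth. Lowest concentration inhibiting growth taken as MIC.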

Staphylococcus aureus [7] = assay: Antibacterial activity against Staphylococcus aureus Smith assessed as growth inhibition by CLSI broth microdilution method; method in brief: as §1
Staphylococcus aureus [8] = assay: Antibacterial activity against Staphylococcus aureus SR20549 clinical isolate assessed as growth inhibition by CLSI broth microdilution method; method in brief: as §1
Staphylococcus aureus [9] = assay: Antibacterial activity against methicillin-resistant Staphylococcus aureus SR3637 infected in JCL/ICR mouse systemic infection model assessed as mortality administered as po measured over 7 days; details: 168 h
Method in brief: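 Five-week-old male JCL/ICR mice (20–25 g), five per group. Infected intraperitoneally with 0.5 or 1.0 mL bacterial suspension (about 100× LD50). Oral dosing 1 h post-infection. Mortality followed 7 days; ED50 with 95% confidence limits by logit method.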

Staphylococcus aureus [10] = assay: Antibacterial activity against methicillin-resistant Staphylococcus aureus SR3637 infected in JCL/ICR mouse systemic infection model assessed as mortality administered as iv measured over 7 days; details: 168 h
Method in brief: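 Five-week-old male JCL/ICR mice (20–25 g), five per group. Infected intraperitoneally with 0.5 or 1.0 mL bacterial suspension (about 100× LD50). Intravenous dosing 1 h post-infection. Mortality followed 7 days; ED50 with 95% confidence limits by logit method.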

Staphylococcus aureus [11] = assay: Antibacterial activity against methicillin-resistant Staphylococcus aureus SR3637 assessed as growth inhibition by CLSI broth microdilution method; method in brief: as §2
Haemophilus influenzae [12] = assay: Ratio of eperezolid MIC to compound MIC for Haemophilus influenzae SR27914 clinical isolate
Streptococcus pneumoniae [13] = assay: Ratio of eperezolid MIC to compound MIC for Streptococcus pneumoniae SR26207 clinical isolate
Moraxella catarrhalis [14] = assay: Ratio of eperezolid MIC to compound MIC for Moraxella catarrhalis SR26840 clinical isolate
Enterococcus faecium [15] = assay: Ratio of eperezolid MIC to compound MIC for Enterococcus faecium SR7940 clinical isolate
Enterococcus faecalis [16] = assay: Ratio of eperezolid MIC to compound MIC for Enterococcus faecalis SR1004 clinical isolate
Staphylococcus aureus [17] = assay: Ratio of eperezolid MIC to compound MIC for Staphylococcus aureus Smith
Staphylococcus aureus [18] = assay: Ratio of eperezolid MIC to compound MIC for Staphylococcus aureus SR20549 clinical isolate
Moraxella catarrhalis [19] = assay: Ratio of linezolid MIC to compound MIC for Moraxella catarrhalis SR26840 clinical isolate
Streptococcus pneumoniae [20] = assay: Ratio of linezolid MIC to compound MIC for Streptococcus pneumoniae SR26207 clinical isolate
Haemophilus influenzae [21] = assay: Ratio of linezolid MIC to compound MIC for Haemophilus influenzae SR27914 clinical isolate
Enterococcus faecium [22] = assay: Ratio of linezolid MIC to compound MIC for Enterococcus faecium SR7940 clinical isolate
Enterococcus faecalis [23] = assay: Ratio of linezolid MIC to compound MIC for Enterococcus faecalis SR1004 clinical isolate
Staphylococcus aureus [24] = assay: Ratio of linezolid MIC to compound MIC for Staphylococcus aureus Smith
Staphylococcus aureus [25] = assay: Ratio of linezolid MIC to compound MIC for Staphylococcus aureus SR20549 clinical isolate

SMILES	MIC (Haemophilus influenzae [1]) [µg/mL]	MIC (Streptococcus pneumoniae [2]) [µg/mL]	MIC (Moraxella catarrhalis [3]) [µg/mL]	MIC (Enterococcus faecium [4]) [µg/mL]	MIC (Enterococcus faecalis [5]) [µg/mL]	MIC (Staphylococcus aureus [6]) [µg/mL]	MIC (Staphylococcus aureus [7]) [µg/mL]	MIC (Staphylococcus aureus [8]) [µg/mL]	Ratio (Haemophilus influenzae [12])	Ratio (Streptococcus pneumoniae [13])	Ratio (Moraxella catarrhalis [14])	Ratio (Enterococcus faecium [15])	Ratio (Enterococcus faecalis [16])	Ratio (Staphylococcus aureus [17])	Ratio (Staphylococcus aureus [18])	Ratio (Moraxella catarrhalis [19])	Ratio (Streptococcus pneumoniae [20])	Ratio (Haemophilus influenzae [21])	Ratio (Enterococcus faecium [22])	Ratio (Enterococcus faecalis [23])	further results
CC(=O)NC[C@H]1CN(c2cc(F)c(N3CCON(C(=O)CO)CC3)c(F)c2)C(=O)O1	16 (≈ 37.3 µM)	1 (≈ 2.33 µM)	8 (≈ 18.7 µM)	2 (≈ 4.67 µM)	4 (≈ 9.34 µM)	32 (≈ 74.7 µM)	2 (≈ 4.67 µM)	2 (≈ 4.67 µM)	–	–	–	–	–	–	–	–	–	–	–	–	–
CC(=O)NC[C@H]1CN(c2cc(F)c(N3CCNOCC3)c(F)c2)C(=O)O1	16 (≈ 43.2 µM)	0.25 (≈ 0.675 µM)	4 (≈ 10.8 µM)	1 (≈ 2.7 µM)	2 (≈ 5.4 µM)	16 (≈ 43.2 µM)	1 (≈ 2.7 µM)	1 (≈ 2.7 µM)	–	–	–	–	–	–	–	–	–	–	–	–	–
CC(=S)NC[C@H]1CN(c2ccc(N3CCNN(C(=O)CO)CC3)c(F)c2)C(=O)O1	2 (≈ 4.7 µM)	≤ 0.063	1 (≈ 2.35 µM)	0.5 (≈ 1.18 µM)	0.5 (≈ 1.18 µM)	8 (≈ 18.8 µM)	0.25 (≈ 0.588 µM)	0.5 (≈ 1.18 µM)	4	4	4	4	4	4	4	4	4	4	4	4	ED50 (Staphylococcus aureus [9]): > 10 mg/kg; ED50 (Staphylococcus aureus [10]): 2.95 mg/kg; MIC (Staphylococcus aureus [11]): 0.25 µg/mL (≈ 0.588 µM); Ratio (Staphylococcus aureus [24]): 4; Ratio (Staphylococcus aureus [25]): 4
CC(=S)NC[C@H]1CN(c2cc(F)c(N3CCNN(C(=O)CO)CC3)c(F)c2)C(=O)O1	2 (≈ 4.51 µM)	0.063 (≈ 0.142 µM)	0.5 (≈ 1.13 µM)	0.125 (≈ 0.282 µM)	0.25 (≈ 0.564 µM)	1 (≈ 2.25 µM)	0.25 (≈ 0.564 µM)	0.125 (≈ 0.282 µM)	4	4	4	4	4	4	4	4	4	4	4	4	ED50 (Staphylococcus aureus [9]): 9.83 mg/kg; ED50 (Staphylococcus aureus [10]): 2.95 mg/kg; MIC (Staphylococcus aureus [11]): 0.125 µg/mL (≈ 0.282 µM); Ratio (Staphylococcus aureus [24]): 4; Ratio (Staphylococcus aureus [25]): 4
CC(=S)NC[C@H]1CN(c2cc(F)c(N3CCON(C(=O)CO)CC3)c(F)c2)C(=O)O1	4 (≈ 9 µM)	0.063 (≈ 0.142 µM)	1 (≈ 2.25 µM)	0.25 (≈ 0.562 µM)	0.25 (≈ 0.562 µM)	2 (≈ 4.5 µM)	0.25 (≈ 0.562 µM)	0.125 (≈ 0.281 µM)	4	4	4	4	4	4	4	4	4	4	4	4	Ratio (Staphylococcus aureus [24]): 4; Ratio (Staphylococcus aureus [25]): 4
CC(=S)NC[C@H]1CN(c2cc(F)c(N3CCNOCC3)c(F)c2)C(=O)O1	2 (≈ 5.18 µM)	0.063 (≈ 0.163 µM)	1 (≈ 2.59 µM)	0.125 (≈ 0.323 µM)	0.25 (≈ 0.647 µM)	4 (≈ 10.4 µM)	0.25 (≈ 0.647 µM)	0.25 (≈ 0.647 µM)	–	–	–	–	–	–	–	–	–	–	–	–	–
COC(=S)NC[C@H]1CN(c2cc(F)c(N3CCON(C(=O)CO)CC3)c(F)c2)C(=O)O1	4 (≈ 8.69 µM)	0.125 (≈ 0.271 µM)	1 (≈ 2.17 µM)	0.25 (≈ 0.543 µM)	0.5 (≈ 1.09 µM)	2 (≈ 4.34 µM)	0.25 (≈ 0.543 µM)	0.25 (≈ 0.543 µM)	4	4	4	4	4	4	4	4	4	4	4	4	Ratio (Staphylococcus aureus [24]): 4; Ratio (Staphylococcus aureus [25]): 4
COC(=S)NC[C@H]1CN(c2cc(F)c(N3CCNOCC3)c(F)c2)C(=O)O1	8 (≈ 19.9 µM)	0.125 (≈ 0.311 µM)	1 (≈ 2.48 µM)	0.25 (≈ 0.621 µM)	0.5 (≈ 1.24 µM)	4 (≈ 9.94 µM)	0.5 (≈ 1.24 µM)	0.25 (≈ 0.621 µM)	–	–	–	–	–	–	–	–	–	–	–	–	–
O=C(CO)N1CCN(c2ccc(N3C[C@H](Cn4ccnn4)OC3=O)cc2F)CCN1	16 (≈ 38.1 µM)	1 (≈ 2.38 µM)	8 (≈ 19.1 µM)	4 (≈ 9.54 µM)	4 (≈ 9.54 µM)	64 (≈ 153 µM)	4 (≈ 9.54 µM)	2 (≈ 4.77 µM)	–	–	–	–	–	–	–	–	–	–	–	–	ED50 (Staphylococcus aureus [10]): 0.77 mg/kg
